Measurements reported in ChEMBL document CHEMBL5653631, “A Potent and Selective ULK1 Inhibitor Suppresses Autophagy and Sensitizes Cancer Cells to Nutrient Stress” (iScience, 2018).

Tests used:
[1] = target: Serine/threonine-protein kinase 24 (Homo sapiens) (UniProt Q9Y6E0); experiment: Inhibition of human recombinant MST3 at 40 nM related to control ULK1
[2] = target: Serine/threonine-protein kinase N1 (Homo sapiens) (UniProt Q16512); experiment: Inhibition of human recombinant PKN1 at 40 nM in presence of ATP by radiometric assay relative to control
[3] = target: 5'-AMP-activated protein kinase catalytic subunit alpha-1 (Homo sapiens) (UniProt Q13131); experiment: Inhibition of human recombinant AMPKa1 at 40 nM related to control ULK1
How it was run: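 Radiometric activity assays in a panel of 327 human recombinant kinases, each run in duplicate at one inhibitor concentration. Activity remaining is expressed as percent of vehicle control, and percent inhibition is calculated as 100% minus percent activity remaining.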

[4] = target: Serine/threonine-protein kinase PLK2 (Homo sapiens) (UniProt Q9NYY3); experiment: Inhibition of human recombinant PLK2 at 40 nM in presence of ATP by radiometric assay relative to control
[5] = target: T1, Mitogen-activated protein kinase kinase kinase 3 (Homo sapiens) (UniProt Q99759); experiment: Inhibition of human recombinant MAP3K3 at 40 nM in presence of ATP by radiometric assay relative to control
T1 sequence (whole entry): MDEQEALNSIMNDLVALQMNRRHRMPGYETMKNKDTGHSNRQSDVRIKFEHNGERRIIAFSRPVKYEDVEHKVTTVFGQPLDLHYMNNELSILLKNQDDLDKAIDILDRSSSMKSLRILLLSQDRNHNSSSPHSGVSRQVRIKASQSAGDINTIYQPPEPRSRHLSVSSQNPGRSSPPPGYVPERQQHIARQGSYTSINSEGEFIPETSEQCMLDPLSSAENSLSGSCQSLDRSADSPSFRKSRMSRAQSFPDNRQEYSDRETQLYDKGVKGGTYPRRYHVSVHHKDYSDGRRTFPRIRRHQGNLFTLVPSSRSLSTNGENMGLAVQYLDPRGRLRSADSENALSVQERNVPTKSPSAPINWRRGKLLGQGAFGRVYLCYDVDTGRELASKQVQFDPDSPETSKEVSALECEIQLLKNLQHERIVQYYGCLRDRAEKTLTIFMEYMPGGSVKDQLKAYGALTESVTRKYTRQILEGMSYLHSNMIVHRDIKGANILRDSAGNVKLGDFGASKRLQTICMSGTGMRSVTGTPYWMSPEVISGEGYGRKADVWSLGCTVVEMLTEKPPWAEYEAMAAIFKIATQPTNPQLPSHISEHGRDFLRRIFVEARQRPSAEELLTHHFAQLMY

[6] = target: Serine/threonine-protein kinase PRP4 homolog (Homo sapiens) (UniProt Q13523); experiment: Inhibition of human recombinant PRP4 at 40 nM related to control ULK1
[7] = target: Serine/threonine-protein kinase NIM1 (Homo sapiens) (UniProt Q8IY84); experiment: Inhibition of human recombinant NIM1 at 40 nM related to control ULK1
Chain of Serine/threonine-protein kinase NIM1 (Homo sapiens) (Q8IY84 whole entry): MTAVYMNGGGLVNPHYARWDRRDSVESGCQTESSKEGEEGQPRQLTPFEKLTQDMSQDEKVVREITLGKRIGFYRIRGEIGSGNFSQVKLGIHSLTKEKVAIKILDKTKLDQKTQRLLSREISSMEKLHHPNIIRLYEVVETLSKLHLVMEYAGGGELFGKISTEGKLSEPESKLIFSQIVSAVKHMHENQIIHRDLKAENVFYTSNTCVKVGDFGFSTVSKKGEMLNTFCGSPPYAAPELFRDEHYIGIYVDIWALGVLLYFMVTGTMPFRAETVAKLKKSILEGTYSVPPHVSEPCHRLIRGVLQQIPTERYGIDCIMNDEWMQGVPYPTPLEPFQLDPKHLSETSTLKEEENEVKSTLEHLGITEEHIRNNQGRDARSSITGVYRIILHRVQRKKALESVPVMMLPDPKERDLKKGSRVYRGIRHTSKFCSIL

[8] = target: Protein kinase C gamma type (Homo sapiens) (UniProt P05129); experiment: Inhibition of human recombinant PKCg at 40 nM in presence of ATP by radiometric assay relative to control
[9] = target: Wee1-like protein kinase (Homo sapiens) (UniProt P30291); experiment: Inhibition of human recombinant Wee1 at 15 nM related to control ULK1
[10] = target: Fibroblast growth factor receptor 4 (Homo sapiens) (UniProt P22455); experiment: Inhibition of human recombinant FGFR4 at 15 nM in presence of ATP by radiometric assay relative to control
[11] = target: eIF-2-alpha kinase GCN2 (Homo sapiens) (UniProt Q9P2K8); experiment: Inhibition of human recombinant GCN2 at 15 nM in presence of ATP by radiometric assay relative to control
[12] = target: Mitogen-activated protein kinase 14 (Homo sapiens) (UniProt Q16539); experiment: Inhibition of human recombinant p38alpha at 500 nM in presence of ATP by radiometric assay relative to control
Chain of Mitogen-activated protein kinase 14 (Homo sapiens) (Q16539 whole entry): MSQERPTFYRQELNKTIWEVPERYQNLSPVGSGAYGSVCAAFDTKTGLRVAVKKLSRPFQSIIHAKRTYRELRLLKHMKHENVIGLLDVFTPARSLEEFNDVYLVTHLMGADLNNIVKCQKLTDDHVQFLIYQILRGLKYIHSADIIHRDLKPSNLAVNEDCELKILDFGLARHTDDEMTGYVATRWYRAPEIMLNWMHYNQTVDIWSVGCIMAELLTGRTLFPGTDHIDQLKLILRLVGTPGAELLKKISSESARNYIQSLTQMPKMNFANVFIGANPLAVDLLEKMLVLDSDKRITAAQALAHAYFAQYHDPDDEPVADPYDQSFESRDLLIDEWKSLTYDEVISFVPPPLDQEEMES

[13] = target: TRAF2 and NCK-interacting protein kinase (Homo sapiens) (UniProt Q9UKE5); experiment: Inhibition of human recombinant TNIK at 500 nM related to control ULK1
Chain of TRAF2 and NCK-interacting protein kinase (Homo sapiens) (Q9UKE5 whole entry, looked up): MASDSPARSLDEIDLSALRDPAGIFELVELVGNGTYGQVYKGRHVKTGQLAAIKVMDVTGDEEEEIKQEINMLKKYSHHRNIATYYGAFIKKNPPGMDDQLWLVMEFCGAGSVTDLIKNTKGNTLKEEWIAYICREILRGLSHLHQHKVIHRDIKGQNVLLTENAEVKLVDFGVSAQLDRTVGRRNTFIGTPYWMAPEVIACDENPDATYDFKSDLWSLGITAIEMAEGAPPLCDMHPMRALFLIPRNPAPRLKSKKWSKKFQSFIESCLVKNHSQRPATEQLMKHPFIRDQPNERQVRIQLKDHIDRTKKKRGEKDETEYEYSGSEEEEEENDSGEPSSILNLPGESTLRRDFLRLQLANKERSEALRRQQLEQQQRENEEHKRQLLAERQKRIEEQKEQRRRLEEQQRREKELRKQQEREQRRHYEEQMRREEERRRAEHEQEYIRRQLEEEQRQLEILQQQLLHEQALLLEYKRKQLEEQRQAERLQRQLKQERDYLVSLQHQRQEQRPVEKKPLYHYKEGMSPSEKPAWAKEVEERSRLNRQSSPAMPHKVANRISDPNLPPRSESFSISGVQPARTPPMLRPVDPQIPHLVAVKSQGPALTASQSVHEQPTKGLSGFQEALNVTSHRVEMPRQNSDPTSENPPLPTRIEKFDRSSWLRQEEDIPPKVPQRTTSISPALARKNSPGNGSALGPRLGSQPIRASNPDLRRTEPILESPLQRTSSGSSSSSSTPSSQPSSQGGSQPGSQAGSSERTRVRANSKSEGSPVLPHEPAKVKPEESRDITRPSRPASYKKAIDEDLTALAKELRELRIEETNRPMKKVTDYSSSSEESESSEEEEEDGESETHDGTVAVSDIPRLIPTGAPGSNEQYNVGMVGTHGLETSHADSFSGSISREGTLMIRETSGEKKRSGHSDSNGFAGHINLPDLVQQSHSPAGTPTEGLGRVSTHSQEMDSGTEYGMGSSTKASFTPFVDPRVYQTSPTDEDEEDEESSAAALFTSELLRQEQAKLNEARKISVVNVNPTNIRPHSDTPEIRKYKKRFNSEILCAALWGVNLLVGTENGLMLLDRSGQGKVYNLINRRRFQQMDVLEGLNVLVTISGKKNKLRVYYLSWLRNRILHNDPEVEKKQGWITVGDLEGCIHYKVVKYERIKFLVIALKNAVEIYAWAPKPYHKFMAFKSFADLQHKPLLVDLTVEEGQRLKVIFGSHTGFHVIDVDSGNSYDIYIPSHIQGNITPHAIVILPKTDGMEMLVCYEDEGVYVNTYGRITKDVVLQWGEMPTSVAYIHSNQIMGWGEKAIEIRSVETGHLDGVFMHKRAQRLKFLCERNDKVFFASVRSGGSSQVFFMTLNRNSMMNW

[14] = target: RAF proto-oncogene serine/threonine-protein kinase (Homo sapiens) (UniProt P04049); experiment: Inhibition of human recombinant RAF1 at 500 nM in presence of ATP by radiometric assay relative to control
Chain of RAF proto-oncogene serine/threonine-protein kinase (Homo sapiens) (P04049 whole entry): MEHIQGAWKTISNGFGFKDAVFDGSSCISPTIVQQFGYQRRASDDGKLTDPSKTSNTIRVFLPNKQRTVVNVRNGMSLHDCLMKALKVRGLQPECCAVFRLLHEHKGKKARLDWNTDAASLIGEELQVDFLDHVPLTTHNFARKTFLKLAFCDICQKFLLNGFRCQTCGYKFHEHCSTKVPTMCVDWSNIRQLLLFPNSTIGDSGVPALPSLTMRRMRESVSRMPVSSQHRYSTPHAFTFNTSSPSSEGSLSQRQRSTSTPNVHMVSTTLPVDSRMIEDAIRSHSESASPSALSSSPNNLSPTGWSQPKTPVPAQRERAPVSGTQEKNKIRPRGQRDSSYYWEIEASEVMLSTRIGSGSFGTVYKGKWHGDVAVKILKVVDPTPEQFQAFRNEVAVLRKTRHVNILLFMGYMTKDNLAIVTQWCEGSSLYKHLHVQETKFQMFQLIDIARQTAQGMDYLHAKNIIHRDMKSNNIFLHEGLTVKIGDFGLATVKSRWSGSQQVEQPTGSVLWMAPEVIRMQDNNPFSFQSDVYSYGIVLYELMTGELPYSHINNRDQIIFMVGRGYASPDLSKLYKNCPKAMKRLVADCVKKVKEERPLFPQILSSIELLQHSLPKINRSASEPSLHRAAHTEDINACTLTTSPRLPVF

[15] = target: Serine/threonine-protein kinase PAK 3 (Homo sapiens) (UniProt O75914); experiment: Inhibition of human recombinant PAK3 at 500 nM in presence of ATP by radiometric assay relative to control
Chain of Serine/threonine-protein kinase PAK 3 (Homo sapiens) (O75914 whole entry, looked up): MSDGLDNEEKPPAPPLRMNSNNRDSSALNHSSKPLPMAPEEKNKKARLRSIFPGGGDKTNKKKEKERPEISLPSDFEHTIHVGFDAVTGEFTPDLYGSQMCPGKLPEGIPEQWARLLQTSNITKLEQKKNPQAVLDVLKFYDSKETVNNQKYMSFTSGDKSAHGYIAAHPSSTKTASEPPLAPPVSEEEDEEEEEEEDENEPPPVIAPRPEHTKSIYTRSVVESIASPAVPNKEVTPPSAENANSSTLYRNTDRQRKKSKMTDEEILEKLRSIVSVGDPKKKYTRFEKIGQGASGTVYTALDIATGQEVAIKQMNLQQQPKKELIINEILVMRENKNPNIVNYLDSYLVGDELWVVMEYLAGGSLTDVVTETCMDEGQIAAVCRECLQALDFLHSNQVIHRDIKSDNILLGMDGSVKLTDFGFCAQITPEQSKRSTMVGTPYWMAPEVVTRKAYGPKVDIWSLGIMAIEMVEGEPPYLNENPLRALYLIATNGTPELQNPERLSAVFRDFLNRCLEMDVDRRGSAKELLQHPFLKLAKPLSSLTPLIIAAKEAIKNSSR

[16] = target: TRAF2 and NCK-interacting protein kinase (Homo sapiens) (UniProt Q9UKE5); experiment: Inhibition of human recombinant TNIK at 500 nM in presence of ATP by radiometric assay relative to control
[17] = target: T2, Serine/threonine-protein kinase TBK1 (Homo sapiens) (UniProt Q9UHD2); experiment: Inhibition of human recombinant TBK1 at 500 nM in presence of ATP by radiometric assay relative to control
T2 sequence (whole entry): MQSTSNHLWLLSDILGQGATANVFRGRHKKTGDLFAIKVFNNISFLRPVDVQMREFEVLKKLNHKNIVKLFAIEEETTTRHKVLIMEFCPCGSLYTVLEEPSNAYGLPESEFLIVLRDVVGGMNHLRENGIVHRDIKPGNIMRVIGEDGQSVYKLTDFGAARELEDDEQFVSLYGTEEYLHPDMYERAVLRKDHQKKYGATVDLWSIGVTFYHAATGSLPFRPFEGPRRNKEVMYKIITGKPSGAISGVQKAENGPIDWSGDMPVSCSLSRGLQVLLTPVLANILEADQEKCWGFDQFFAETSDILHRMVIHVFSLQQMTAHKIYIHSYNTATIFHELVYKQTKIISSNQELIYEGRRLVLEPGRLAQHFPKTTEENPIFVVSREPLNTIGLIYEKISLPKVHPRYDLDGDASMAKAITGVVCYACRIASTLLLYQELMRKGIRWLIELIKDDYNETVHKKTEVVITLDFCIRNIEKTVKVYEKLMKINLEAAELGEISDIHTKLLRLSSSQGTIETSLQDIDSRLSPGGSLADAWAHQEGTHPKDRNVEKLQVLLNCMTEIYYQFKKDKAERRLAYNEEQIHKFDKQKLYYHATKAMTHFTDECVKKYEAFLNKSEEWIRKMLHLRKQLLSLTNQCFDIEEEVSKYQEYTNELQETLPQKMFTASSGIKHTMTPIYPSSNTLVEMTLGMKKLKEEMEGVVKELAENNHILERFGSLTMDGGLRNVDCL

[18] = target: Fibroblast growth factor receptor 1 (Homo sapiens) (UniProt P11362); experiment: Inhibition of human recombinant FGFR1 at 500 nM in presence of ATP by radiometric assay relative to control
Chain of Fibroblast growth factor receptor 1 (Homo sapiens) (P11362 22-822 limits assumed): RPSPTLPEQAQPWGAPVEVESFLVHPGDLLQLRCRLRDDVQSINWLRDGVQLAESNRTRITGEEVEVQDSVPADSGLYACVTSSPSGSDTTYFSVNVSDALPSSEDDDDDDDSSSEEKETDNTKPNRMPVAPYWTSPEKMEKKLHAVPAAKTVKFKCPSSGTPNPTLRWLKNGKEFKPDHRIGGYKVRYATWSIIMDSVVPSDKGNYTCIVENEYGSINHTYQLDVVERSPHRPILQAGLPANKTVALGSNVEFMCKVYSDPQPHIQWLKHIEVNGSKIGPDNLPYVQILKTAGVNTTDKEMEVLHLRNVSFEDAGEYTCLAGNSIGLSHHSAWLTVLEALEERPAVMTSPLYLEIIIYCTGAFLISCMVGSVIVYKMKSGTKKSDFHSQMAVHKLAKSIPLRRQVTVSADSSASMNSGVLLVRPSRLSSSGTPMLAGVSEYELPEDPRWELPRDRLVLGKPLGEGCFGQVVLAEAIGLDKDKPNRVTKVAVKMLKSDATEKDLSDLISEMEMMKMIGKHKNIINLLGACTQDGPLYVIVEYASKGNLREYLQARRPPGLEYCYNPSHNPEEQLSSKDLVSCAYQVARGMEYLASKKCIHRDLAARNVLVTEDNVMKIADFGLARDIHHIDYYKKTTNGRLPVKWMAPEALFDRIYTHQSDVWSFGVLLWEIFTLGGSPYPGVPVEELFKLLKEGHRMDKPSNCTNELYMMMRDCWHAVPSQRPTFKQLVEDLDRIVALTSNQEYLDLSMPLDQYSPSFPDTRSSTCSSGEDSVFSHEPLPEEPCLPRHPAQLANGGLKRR

[19] = target: Serine/threonine-protein kinase Nek4 (Homo sapiens) (UniProt P51957); experiment: Inhibition of human recombinant NEK4 at 500 nM related to control ULK1
Chain of Serine/threonine-protein kinase Nek4 (Homo sapiens) (P51957 whole entry, looked up): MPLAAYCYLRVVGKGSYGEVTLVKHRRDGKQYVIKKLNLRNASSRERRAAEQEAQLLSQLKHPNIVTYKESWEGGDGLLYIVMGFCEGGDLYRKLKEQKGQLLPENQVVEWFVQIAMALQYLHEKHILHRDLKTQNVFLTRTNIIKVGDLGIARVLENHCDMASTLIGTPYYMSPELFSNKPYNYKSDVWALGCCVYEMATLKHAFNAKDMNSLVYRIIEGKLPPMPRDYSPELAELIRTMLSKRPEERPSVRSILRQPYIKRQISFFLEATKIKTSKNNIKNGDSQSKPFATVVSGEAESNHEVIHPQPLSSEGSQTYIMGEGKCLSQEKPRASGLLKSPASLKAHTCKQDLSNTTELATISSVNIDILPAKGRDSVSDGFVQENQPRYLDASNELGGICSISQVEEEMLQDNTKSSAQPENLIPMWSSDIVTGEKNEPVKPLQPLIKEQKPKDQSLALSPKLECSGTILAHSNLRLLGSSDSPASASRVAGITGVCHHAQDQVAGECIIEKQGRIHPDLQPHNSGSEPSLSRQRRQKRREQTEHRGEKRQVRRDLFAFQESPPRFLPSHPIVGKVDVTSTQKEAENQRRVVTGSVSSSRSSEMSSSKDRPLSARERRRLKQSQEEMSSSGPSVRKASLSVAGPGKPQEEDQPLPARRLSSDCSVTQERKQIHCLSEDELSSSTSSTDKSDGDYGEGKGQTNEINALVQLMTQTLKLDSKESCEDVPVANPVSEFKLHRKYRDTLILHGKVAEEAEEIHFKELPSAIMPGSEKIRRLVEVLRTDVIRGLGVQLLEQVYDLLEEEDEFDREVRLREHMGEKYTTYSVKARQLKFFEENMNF

[20] = target: Homeodomain-interacting protein kinase 3 (Homo sapiens) (UniProt Q9H422); experiment: Inhibition of human recombinant HIPK3 at 500 nM in presence of ATP by radiometric assay relative to control

O=C(N[C@@H](C1CC1)C(F)(F)F)c1cc(-c2cnn3cc(-c4ccc(F)cc4)cnc23)cs1
fold change (FC) [1]: 0.27
inhibition [2]: 0%
fold change (FC) [3]: 0.11
inhibition [4]: 3%
inhibition [5]: 0%
fold change (FC) [6]: 0.08
fold change (FC) [7]: 0
inhibition [8]: 0%

CC(C)[C@H](NC(=O)c1cc(-c2cnn3cc(-c4ccc(OCCN5CCCCC5)cc4)cnc23)cs1)C(F)(F)F
fold change (FC) [9]: 0.17
inhibition [10]: 0%
inhibition [11]: 8%

CNC(=O)c1ccccc1Oc1nc(Nc2cc(OC)c(OC)c(OC)c2)ncc1Br
inhibition [12]: 5%
fold change (FC) [13]: 0.05
inhibition [14]: 11%
inhibition [15]: 9%
inhibition [16]: 4%
inhibition [17]: 0%
inhibition [18]: 35%
fold change (FC) [19]: 0.31
inhibition [20]: 6%
